# Experimental data gathered from unrelated publications.
# Target: Phosphatidylinositol 3-kinase catalytic subunit type 3 (PIK3C3, Homo sapiens, UniProt Q8NEB9)
Structure (SMILES),read-out,technique,tested at,remaining binding
Cc1cnn2ncc(-c3ccnc(N(C)C)n3)c2c1,binding,,1 µM,87%
Cc1cnc(Nc2ccc(C(=O)N3CCC(N4CCCC4)CC3)cc2)nc1-c1cc2ccccc2s1,binding,competition with immobilised ligand,1 µM,14%
CC1=C(C#N)C(c2ccc3c(c2)c(NC(=O)c2ccccc2C)nn3C)C(C#N)=C(C)N1,cell-free assay,competition with immobilised ligand,1 µM,87%
CNC(=O)[C@@H]1CC[C@@H](n2c(-c3ccc4cnccc4c3)nc3ccc(C(=O)NCc4cccc(C(N)=O)c4)cc32)C1,binding,competition with immobilised ligand,1 µM,7.2%
O=C(NC[C@@H]1[C@H]2CN(C(=O)OCc3cc(C(F)(F)F)cc(C(F)(F)F)c3)C[C@@H]12)c1ccc2[nH]nnc2c1,cell-free assay,competition with immobilised ligand,1 µM,72%
c1cnn2ncc(-c3ccnc(N4CCC45COC5)n3)c2c1,binding,,1 µM,48%
c1cncc(-c2cccc(Nc3nccc(NC4CCCCC4)n3)c2)c1,binding,competition with immobilised ligand,10 µM,21%
c1ccc(N2CCN(Cc3nc4ccccc4[nH]3)CC2)nc1,cell-free assay,competition with immobilised ligand,1 µM,100%
O=C(c1ccc(Nc2ncc(Cl)c(-c3ccc(Cl)s3)n2)cc1)N1CCC(N2CCCC2)CC1,binding,competition with immobilised ligand,1 µM,54%
O=C(O)[C@@H]1[C@@H](Cn2nnc3ccccc3c2=O)CC[C@H]1C(=O)c1ccc(OCCC2CCOCC2)cc1,cell-free assay,competition with immobilised ligand,1 µM,96%
C[C@@H]1CCN(c2nccc(-c3cnn4ncccc34)n2)C1,binding,,1 µM,70%
O=C(c1ccc(Nc2nccc(-c3cc4ccccc4s3)n2)cc1)N1CCC(N2CCCC2)CC1,binding,competition with immobilised ligand,1 µM,4.9%
COc1ncc2cc3ccccc3nc2c1C#N,cell-free assay,competition with immobilised ligand,5 µM,92%
O=C(Nc1c[nH]nc1C(=O)NC1CCNCC1)c1cc(F)cc(F)c1,binding,competition with immobilised ligand,1 µM,90%
CO[C@@H](C)c1c(Nc2ccc([C@H](N(C)C(=O)C3CCS(=O)(=O)CC3)C(F)(F)F)cc2)cnc2cc(Cl)nn12,cell-free assay,competition with immobilised ligand,1 µM,100%
CN(c1nccc(-c2cnn3ncccc23)n1)C1CC1,binding,,1 µM,100%
Cc1c(NC(=O)c2cc(C(N)=O)nc3cc(F)ccc23)c(C(F)(F)F)nn1Cc1ccc(C(C)(C)C)cc1,cell-free assay,competition with immobilised ligand,1 µM,100%
N[C@H]1CCN(c2nccc(-c3cnn4ncccc34)n2)C1,binding,,1 µM,77%
FC(F)(F)Oc1cccc(-c2cnc3ccc(-c4ccncc4)nn23)c1,cell-free assay,competition with immobilised ligand,5 µM,34%
COc1ccnn2ncc(-c3ccnc(N(C)C)n3)c12,binding,,1 µM,96%
COc1cnc(Nc2cccc(S(N)(=O)=O)c2)nc1N1CCN(c2ccccc2)C(=O)C1,binding,competition with immobilised ligand,1 µM,64%
